Source: ChEMBL document CHEMBL3352196, “Synthesis, structural characterization and effect on human granulocyte intracellular cAMP levels of abscisic acid analogs” (Bioorg Med Chem, 2015)
Activity calls are given as the source filed them. The calls are words filed in the database; no cut-off is given here.

What was measured:
[1] = species on record: Homo sapiens; assay: Increase in intracellular cAMP level in human granulocytes at 1 to 50 uM incubated for 1 min at 25 degC; format: functional, cell-based
Method in brief: (§1)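 Human granulocytes were rested overnight after purification, pelleted at 200×g for 5 min, and resuspended at 1.5 × 10⁷/ml in HBSS with Ca and Mg. Cells were preincubated 5 min at 25 °C with the PDE inhibitor Ro-20-1724, then given analog alone for 1 min at 25 °C. Perchloric acid at 4 °C stopped the reaction, and supernatant was neutralized to pH 7.5 with K2CO3. cAMP was read by [³H]-cAMP competitive radioimmunoassay and reported relative to untreated cells.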

[2] = species on record: Homo sapiens; assay: Inhibition of 1 uM ABA-induced Increase in intracellular cAMP level in human granulocytes at 50 uM incubated for 1 min at 25 degC; format: functional, cell-based
Method in brief: (§2)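 Cells were rested overnight, then resuspended at 1.5 × 10⁷/ml in HBSS containing Ca and Mg. After a 5 min preincubation at 25 °C with Ro-20-1724 (PDE inhibitor), aliquots received ABA with or without analog for 1 min at 25 °C; untreated cells were the control. Cold perchloric acid ended the reaction; lysate was spun, neutralized with K2CO3 to pH 7.5, and cleared of KClO4. cAMP was measured by [³H]-cAMP radioimmunoassay and given as increase over control.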

[3] = target: T1, LanC-like protein 2 (Homo sapiens, UniProt Q9NS86); assay: Inhibition of ABA binding to LANCL2 (unknown origin)
T1 sequence (Q9NS86 whole entry): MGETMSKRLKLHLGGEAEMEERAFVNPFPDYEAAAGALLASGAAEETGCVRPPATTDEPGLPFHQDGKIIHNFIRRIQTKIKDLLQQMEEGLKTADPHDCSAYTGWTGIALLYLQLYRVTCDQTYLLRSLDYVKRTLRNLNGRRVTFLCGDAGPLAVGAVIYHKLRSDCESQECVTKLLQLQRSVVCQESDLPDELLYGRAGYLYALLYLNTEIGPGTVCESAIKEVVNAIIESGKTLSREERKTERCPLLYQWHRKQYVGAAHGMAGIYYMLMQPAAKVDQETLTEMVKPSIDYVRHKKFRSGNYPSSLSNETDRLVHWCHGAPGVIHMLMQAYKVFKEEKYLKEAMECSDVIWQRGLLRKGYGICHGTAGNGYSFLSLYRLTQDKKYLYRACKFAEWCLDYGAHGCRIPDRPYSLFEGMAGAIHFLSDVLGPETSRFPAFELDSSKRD

[4] = Inhibition of 1 uM ABA-induced Increase in intracellular cAMP level in human granulocytes incubated for 1 min at 25 degC; format: functional, cell-based; method in brief: as §2
[5] = species on record: Homo sapiens; assay: Increase in intracellular cAMP level in human granulocytes at 1 to 10 uM incubated for 1 min at 25 degC; format: functional, cell-based; method in brief: as §1
[6] = species on record: Homo sapiens; assay: Increase in intracellular cAMP level in human granulocytes at 50 uM incubated for 1 min at 25 degC; format: functional, cell-based; method in brief: as §1
[7] = species on record: Homo sapiens; assay: (§3) Increase in intracellular cAMP level in human granulocytes at 1 uM incubated for 1 min at 25 degC; format: functional; method in brief: as §1
[8] = species on record: Homo sapiens; assay: Potentiation of 1 uM ABA-induced Increase in intracellular cAMP level in human granulocytes at 50 uM incubated for 1 min at 25 degC; format: functional, cell-based; method in brief: as §2
[9] = species on record: Homo sapiens; assay: Inhibition of 1 uM ABA-induced Increase in intracellular cAMP level in human granulocytes at 1 to 10 uM incubated for 1 min at 25 degC; format: functional, cell-based; method in brief: as §2
[10] = as §3; format: functional; method in brief: as §1

SMILES	Activity [1]	inhibition [2]	also measured
COC(=O)/C=C(C)\C=C\c1c(C)cc(OC(C)=O)c(C)c1C	inactive	inactive	–
CC(=C/C(=O)O)/C=C/C1(O)C(C)(C)CC(=O)C2OC21C (racemic)	–	Active	IC50 [3]: 6.56 nM; IC50 [4]: 0.7 nM
CC(=O)/C=C/C12OC1(C)CCCC2(C)C (racemic)	–	inactive	Activity [5]: inactive; Activity [6]: Active
CC(=O)OC1C=C(C)C(O)(/C=C/C(C)=C\C(=O)O)C(C)(C)C1 (racemic)	Active	–	–
CC1=CC(=O)CC(C)(C)C1(O)/C=C/C(C)=C\C(=O)Nc1ccc(N)cc1 (racemic)	inactive	inactive	–
CC1=CC(=O)CC(C)(C)C1(O)/C=C/C(C)=C\C(=O)Nc1ccccc1 (racemic)	Active	–	Activity [7]: Active
CC1=CC(=O)CC(C)(C)C1(O)/C=C/C(C)=C\C(=O)OC(C)(C)C (racemic)	Active	–	Activity [8]: inactive
CC1=CC(=O)CC(C)(C)C1(O)/C=C/C(C)=C\C(=O)OCC(=O)OC(C)(C)C (racemic)	–	–	Activity [5]: Active; Activity [7]: Active
CC1=CC(=O)CC(C)(C)C1(O)/C=C/C(C)=C\C(=O)OCC(=O)OCC(=O)O (racemic)	–	Active	inhibition [9]: inactive; Activity [6]: inactive
CC1=CC(=O)CC(C)(C)C1(O)/C=C/C(C)=C\CO (racemic)	Active	–	–
CC1=CC(=O)O/C1=C\C1(O)C(C)=CC(=O)CC1(C)C (racemic)	Active	–	–
CC1=CC(O)CC(C)(C)C1(O)/C=C/C(C)=C\C(=O)O (racemic)	Active	–	–
CC1=CC(O)CC(C)(C)C1(O)/C=C/C(C)=C\C(=O)OCC(=O)OC(C)(C)C (racemic)	inactive	inactive	–
CC1=CC(O)CC(C)(C)C1(O)/C=C/C(C)=C\CO (racemic)	Active	–	–
CCN(CC)C(=O)/C=C(C)\C=C\C1(O)C(C)=CC(=O)CC1(C)C (racemic)	Active	–	–
COC(=O)/C=C(C)\C=C\C1(O)C(C)=CC(=O)CC1(C)C (racemic)	Active	–	Activity [8]: Active
COC(=O)/C=C(C)\C=C\C1(O)C(C)=CC(O)CC1(C)C (racemic)	inactive	inactive	–
COc1ccc(NC(=O)/C=C(C)\C=C\C2(O)C(C)=CC(=O)CC2(C)C)cc1 (racemic)	Active	–	Activity [7]: Active
CC1=CC(=O)CC(C)(C)[C@@]1(O)/C=C/C(C)=C\C(=O)O (racemic) [(+)-ABSCISIC ACID]	–	–	Activity [10]: 35%
